Tests used:
Assay type in all cases: functional
[1] = system: Meyerozyma guilliermondii; test: Antibiofilm activity against Candida guilliermondii ATCC 6260 assessed as fractional inhibitory concentration by two dimensional checkerboard dilution method in presence of anidulafungin
Summary of the method: (§1)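 Biofilms grown on PVC disks: 1·10^6 cfu/ml in RPMI 1640 (MOPS, pH 7), 1.5 h adhesion at 37 °C with shaking, PBS wash, 48 h maturation at 37 °C. Preformed biofilms exposed 24 h at 37 °C to anidulafungin/NSAID checkerboard combinations in RPMI. XTT-menadione reduction read at 490 nm. SMIC = 50% metabolic reduction versus drug-free control. Triplicate runs on different days; FIC index calculated.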

[2] = system: Meyerozyma guilliermondii; test: Antibiofilm activity against Candida guilliermondii a83 assessed as fractional inhibitory concentration by two dimensional checkerboard dilution method in presence of anidulafungin; summary of the method: as §1
Nakaseomyces glabratus [3] = test: Antibiofilm activity against Candida glabrata ATCC 15126 assessed as fractional inhibitory concentration by two dimensional checkerboard dilution method in presence of anidulafungin; summary of the method: as §1
Candida albicans [4] = test: Antibiofilm activity against Candida albicans 17a18 by two dimensional checkerboard dilution method
Summary of the method: (§2)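 Biofilms grown on sterilized PVC disks: 1·10^6 cfu/ml Candida cells adhered for 1.5 h at 37 °C with shaking, washed with PBS, then matured 48 h at 37 °C in RPMI 1640 (MOPS, pH 7). Preformed biofilms were washed and exposed to drug, alone or in two-dimensional checkerboard combination, in RPMI 1640 for 24 h at 37 °C on a rocker.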

Candida albicans [5] = test: Potentiation of anidulafungin-induced antibiofilm activity against Candida albicans ATCC 90028 at 0.1 uM to 100 mM after 48 hrs by XTT reduction assay relative to control; parameters: scale not given: the % may be the effect or the level left; summary of the method: as §2
Nakaseomyces glabratus [6] = test: Antibiofilm activity against Candida glabrata ATCC 15126 by two dimensional checkerboard dilution method in presence of anidulafungin; summary of the method: as §2
Candida albicans [7] = test: Antibiofilm activity against Candida albicans ATCC 24433 by two dimensional checkerboard dilution method; summary of the method: as §2
[8] = system: Meyerozyma guilliermondii; test: Antibiofilm activity against Candida guilliermondii ATCC 6260 by two dimensional checkerboard dilution method in presence of anidulafungin; summary of the method: as §2
Nakaseomyces glabratus [9] = test: Antibiofilm activity against Candida glabrata ATCC 15126 at 0.1 uM to 100 mM after 48 hrs by XTT reduction assay relative to control; parameters: scale not given: the % may be the effect or the level left; summary of the method: as §2
[10] = system: Meyerozyma guilliermondii; test: Antibiofilm activity against Candida guilliermondii a83 at 0.1 uM to 100 mM after 48 hrs by XTT reduction assay relative to control; parameters: scale not given: the % may be the effect or the level left; summary of the method: as §2
Nakaseomyces glabratus [11] = test: Antibiofilm activity against Candida glabrata ATCC 15126 by two dimensional checkerboard dilution method; summary of the method: as §2
Candida albicans [12] = test: Antibiofilm activity against Candida albicans ATCC 10231 by two dimensional checkerboard dilution method in presence of anidulafungin; summary of the method: as §2
Candida albicans [13] = test: Antibiofilm activity against Candida albicans ATCC 90028 assessed as fractional inhibitory concentration by two dimensional checkerboard dilution method in presence of anidulafungin; summary of the method: as §1
Candida albicans [14] = test: Antibiofilm activity against Candida albicans ATCC 24433 assessed as fractional inhibitory concentration by two dimensional checkerboard dilution method in presence of anidulafungin; summary of the method: as §1
Nakaseomyces glabratus [15] = test: Potentiation of anidulafungin-induced antibiofilm activity against Candida glabrata 18a10 assessed as anidulafungin-fractional inhibitory concentration index by two dimensional checkerboard dilution method; summary of the method: as §1
Nakaseomyces glabratus [16] = test: Potentiation of anidulafungin-induced antibiofilm activity against Candida glabrata ATCC 15126 assessed as anidulafungin-fractional inhibitory concentration index by two dimensional checkerboard dilution method; summary of the method: as §1
[17] = system: Meyerozyma guilliermondii; test: Potentiation of anidulafungin-induced antibiofilm activity against Candida guilliermondii ATCC 6260 at 0.1 uM to 100 mM after 48 hrs by XTT reduction assay relative to control; parameters: scale not given: the % may be the effect or the level left; summary of the method: as §2
[18] = system: Meyerozyma guilliermondii; test: Antibiofilm activity against Candida guilliermondii a83 by two dimensional checkerboard dilution method in presence of anidulafungin; summary of the method: as §2
Candida albicans [19] = test: Antibiofilm activity against Candida albicans ATCC 10231 assessed as fractional inhibitory concentration by two dimensional checkerboard dilution method in presence of anidulafungin; summary of the method: as §1
Candida albicans [20] = test: Potentiation of anidulafungin-induced antibiofilm activity against Candida albicans 17a18 at 0.1 uM to 100 mM after 48 hrs by XTT reduction assay relative to control; parameters: scale not given: the % may be the effect or the level left; summary of the method: as §2
Candida albicans [21] = test: Antibiofilm activity against Candida albicans ATCC 10231 by two dimensional checkerboard dilution method; summary of the method: as §2
Nakaseomyces glabratus [22] = test: Antibiofilm activity against Candida glabrata 18a10 by two dimensional checkerboard dilution method in presence of anidulafungin; summary of the method: as §2
Nakaseomyces glabratus [23] = test: Potentiation of anidulafungin-induced antibiofilm activity against Candida glabrata ATCC 15126 at 0.1 uM to 100 mM after 48 hrs by XTT reduction assay relative to control; parameters: scale not given: the % may be the effect or the level left; summary of the method: as §2
Candida albicans [24] = test: Potentiation of anidulafungin-induced antibiofilm activity against Candida albicans ATCC 10231 at 0.1 uM to 100 mM after 48 hrs by XTT reduction assay relative to control; parameters: scale not given: the % may be the effect or the level left; summary of the method: as §2
[25] = system: Meyerozyma guilliermondii; test: Potentiation of anidulafungin-induced antibiofilm activity against Candida guilliermondii a410 at 0.1 uM to 100 mM after 48 hrs by XTT reduction assay relative to control; parameters: scale not given: the % may be the effect or the level left; summary of the method: as §2
[26] = system: Meyerozyma guilliermondii; test: Potentiation of anidulafungin-induced antibiofilm activity against Candida guilliermondii ATCC 6260 assessed as anidulafungin-fractional inhibitory concentration index by two dimensional checkerboard dilution method; summary of the method: as §1
[27] = system: Meyerozyma guilliermondii; test: Antibiofilm activity against Candida guilliermondii a83 by two dimensional checkerboard dilution method; summary of the method: as §2
Candida albicans [28] = test: Antibiofilm activity against Candida albicans ATCC 24433 by two dimensional checkerboard dilution method in presence of anidulafungin; summary of the method: as §2
Candida albicans [29] = test: Potentiation of anidulafungin-induced antibiofilm activity against Candida albicans ATCC 90028 assessed as anidulafungin-fractional inhibitory concentration index by two dimensional checkerboard dilution method; summary of the method: as §1
Candida albicans [30] = test: Potentiation of anidulafungin-induced antibiofilm activity against Candida albicans ATCC 10231 assessed as anidulafungin-fractional inhibitory concentration index by two dimensional checkerboard dilution method; summary of the method: as §1
[31] = system: Meyerozyma guilliermondii; test: Antibiofilm activity against Candida guilliermondii ATCC 6260 by two dimensional checkerboard dilution method; summary of the method: as §2
[32] = system: Meyerozyma guilliermondii; test: Potentiation of anidulafungin-induced antibiofilm activity against Candida guilliermondii a83 at 0.1 uM to 100 mM after 48 hrs by XTT reduction assay relative to control; parameters: scale not given: the % may be the effect or the level left; summary of the method: as §2
[33] = system: Meyerozyma guilliermondii; test: Antibiofilm activity against Candida guilliermondii a410 assessed as fractional inhibitory concentration by two dimensional checkerboard dilution method in presence of anidulafungin; summary of the method: as §1
Candida albicans [34] = test: Antibiofilm activity against Candida albicans 17a18 assessed as fractional inhibitory concentration by two dimensional checkerboard dilution method in presence of anidulafungin; summary of the method: as §1
Candida albicans [35] = test: Antibiofilm activity against Candida albicans ATCC 90028 by two dimensional checkerboard dilution method; summary of the method: as §2
Candida albicans [36] = test: Potentiation of anidulafungin-induced antibiofilm activity against Candida albicans ATCC 24433 assessed as anidulafungin-fractional inhibitory concentration index by two dimensional checkerboard dilution method; summary of the method: as §1
Nakaseomyces glabratus [37] = test: Potentiation of anidulafungin-induced antibiofilm activity against Candida glabrata 18a10 at 0.1 uM to 100 mM after 48 hrs by XTT reduction assay relative to control; parameters: scale not given: the % may be the effect or the level left; summary of the method: as §2
Candida albicans [38] = test: Antibiofilm activity against Candida albicans 17a18 at 0.1 uM to 100 mM after 48 hrs by XTT reduction assay relative to control; parameters: scale not given: the % may be the effect or the level left; summary of the method: as §2
Candida albicans [39] = test: Potentiation of anidulafungin-induced antibiofilm activity against Candida albicans 17a18 assessed as anidulafungin-fractional inhibitory concentration index by two dimensional checkerboard dilution method; summary of the method: as §1

MIC (Candida albicans [4]) | MIC (Nakaseomyces glabratus [6]) | MIC (Candida albicans [7]) | MIC [8] | MIC (Nakaseomyces glabratus [11]) | MIC (Candida albicans [12]) | MIC [18] | SMILES | Ratio [1] | Ratio [2] | Ratio (Nakaseomyces glabratus [3]) | Activity (Candida albicans [5]) | Activity (Nakaseomyces glabratus [9]) | Activity [10] | Ratio (Candida albicans [13]) | Ratio (Candida albicans [14]) | fractional inhibitory concentration index (FICI) (Nakaseomyces glabratus [15]) | fractional inhibitory concentration index (FICI) (Nakaseomyces glabratus [16]) | Activity [17] | Ratio (Candida albicans [19]) | Activity (Candida albicans [20]) | other results
100000 µM | 20000 µM | 100000 µM | 40000 µM | 100000 µM | 5000 µM | 20000 µM | O=C([O-])Cc1ccccc1Nc1c(Cl)cccc1Cl.[Na+] [DICLOFENAC SODIUM] | 0.4 | 0.2 | 0.2 | 71.04% | 54.44% | 57.87% | 0.05 | 0.05 | 0.3 | 0.3 | 57.69% | 0.05 | 64.25% | MIC (Candida albicans [21]): 100000 µM; MIC (Nakaseomyces glabratus [22]): 20000 µM; Activity (Nakaseomyces glabratus [23]): 65.96%; Activity (Candida albicans [24]): 66.15%; Activity [25]: 54.28%; fractional inhibitory concentration index (FICI) [26]: 0.45; MIC [27]: 100000 µM; MIC (Candida albicans [28]): 5000 µM; fractional inhibitory concentration index (FICI) (Candida albicans [29]): 0.1; fractional inhibitory concentration index (FICI) (Candida albicans [30]): 0.1; MIC [31]: 100000 µM; Activity [32]: 55.64%; Ratio [33]: 0.4; Ratio (Candida albicans [34]): 0.05; MIC (Candida albicans [35]): 100000 µM; fractional inhibitory concentration index (FICI) (Candida albicans [36]): 0.1; Activity (Nakaseomyces glabratus [37]): 58.66%; Activity (Candida albicans [38]): 55.33%; fractional inhibitory concentration index (FICI) (Candida albicans [39]): 0.1
1000 µM | 40 µM | 1000 µM | 20 µM | 200 µM | 50 µM | 40 µM | CC(C)Cc1ccc(C(C)C(=O)O)cc1 (stereo not drawn) [IBUPROFEN] | 0.1 | 0.2 | 0.2 | 61.43% | 57.23% | 56.78% | 0.1 | 0.1 | 0.25 | 0.25 | 53.32% | 0.05 | 64.22% | MIC (Candida albicans [21]): 1000 µM; MIC (Nakaseomyces glabratus [22]): 40 µM; Activity (Nakaseomyces glabratus [23]): 57.46%; Activity (Candida albicans [24]): 59.51%; Activity [25]: 51.31%; fractional inhibitory concentration index (FICI) [26]: 0.3; MIC [27]: 200 µM; MIC (Candida albicans [28]): 1000 µM; fractional inhibitory concentration index (FICI) (Candida albicans [29]): 0.3; fractional inhibitory concentration index (FICI) (Candida albicans [30]): 0.25; MIC [31]: 200 µM; Activity [32]: 52.11%; Ratio [33]: 0.1; Ratio (Candida albicans [34]): 0.05; MIC (Candida albicans [35]): 1000 µM; fractional inhibitory concentration index (FICI) (Candida albicans [36]): 0.3; Activity (Nakaseomyces glabratus [37]): 62.33%; Activity (Candida albicans [38]): 24.51%; fractional inhibitory concentration index (FICI) (Candida albicans [39]): 0.25

From ChEMBL document CHEMBL3758165, “In vitro interactions between anidulafungin and nonsteroidal anti-inflammatory drugs on biofilms of Candida spp” (2016)
